The results in this text go back to ChEMBL document CHEMBL4024783, “Alkylated Piperazines and Piperazine-Azole Hybrids as Antifungal Agents” (J Med Chem, 2018).

For one data set, the system named is A549. The data set is described as follows: Cytotoxicity against human A549 cells up to 31 ug/ml after 24 hrs by resazurin-based fluorescence assay. The data set is classed as cell-based. Particulars: a549, 24 h. The method in brief: (§1)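 Cells grown in DMEM with 10% FBS at 37 °C, 5% CO2, and seeded at 10000 (HEK-293) or 3000 (BEAS-2B, A549) per well. After 16 h, exposed 24 h to 0.13–31 µg/mL final in medium with 0.1–0.4% DMSO. Resazurin added for 6–10 h; fluorescence read at 560/590 nm and survival normalized to DMSO control after background subtraction. Triton X-100 12.5% v/v positive control; duplicate.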

Data set [1] has as its system Candida parapsilosis. Nature of the data set: Antifungal activity against Candida parapsilosis ATCC 22019 after 48 hrs in the presence of 10% FBS by broth dilution method. The data set is classed as functional. Conditions: Lodderomyces parapsilosis, ATCC 22019, 48 h. (In general: In broth dilution the organism is exposed to a series of concentrations in liquid medium.)

Data set [2] relates to Candida albicans. The data set is described as follows: Ratio of MIC80 for voriconazole resistant Candida albicans ATCC 64124 sessile cells to MIC for voriconazole resistant Candida albicans ATCC 64124. Format: functional.
The subject of data set [3] is Candida parapsilosis. Nature of the data set: Antifungal activity against Candida parapsilosis ATCC 22019 after 48 hrs by broth dilution method. The data set is classed as functional. Conditions: Lodderomyces parapsilosis, ATCC 22019, 48 h.
A further data set deals with Aspergillus flavus. Nature of the data set: Antifungal activity against Aspergillus flavus ATCC MYA-3631 after 48 hrs by broth dilution method. Conditions: ATCC MYA-3631, 48 h. The data set is classed as functional.
The subject of data set [4] is Candida albicans. Nature of the data set: Antifungal activity against itraconazole and fluconazole resistant Candida albicans ATCC MYA-1237 after 48 hrs by broth dilution method. Particulars: Candida albicans, ATCC MYA-1237, 48 h. Format: functional. The essentials:
(§2)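 CLSI M27-A3 broth microdilution with minor modifications. Overnight YPD culture grown at 35 °C, 200 rpm, adjusted to OD600 0.12, diluted in RPMI 1640 buffered to pH 7.0 with 0.165 M MOPS to a final 1–2 × 10^3 CFU/mL. Test compounds at 0.015–31.3 µg/mL, 48 h at 35 °C, DMSO <1.25%. […] Triplicate.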

In data set [5] the test system is Candida albicans. The data set is described as follows: Antibiofilm activity against voriconazole resistant Candida albicans ATCC 64124 sessile cells incubated for 24 hrs by XTT reduction assay. The data set is classed as functional. Particulars: ATCC 64124, 24 h. The method in brief:
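Strain B grown overnight in YPD broth at 35 °C, diluted to OD600 0.1 (~10^6 CFU/mL), then grown statically for 24 h at 37 °C to form biofilm. Washed with PBS, then drug in RPMI 1640 at 0.12–62.5 µg/mL for 24 h at 37 °C. Read-out: XTT 0.5 mg/mL with menadione 1 µM, 2 h, A490. SMIC50/SMIC80 are 50%/80% decreases versus drug-free biofilm. Duplicate.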
In general terms: Tetrazolium dyes change colour on reduction, which living cells bring about.

The subject of data set [6] is Candida albicans. The data set is described as follows: Antifungal activity against itraconazole and fluconazole susceptible Candida albicans ATCC MYA-2310 after 48 hrs by broth dilution method. Particulars: Candida albicans, ATCC MYA-2310, 48 h. The data set is classed as functional.
In another data set the test system is Nakaseomyces glabratus. Nature of the data set: Antifungal activity against Candida glabrata ATCC 2001 after 48 hrs by broth dilution method. Format: functional, CBS 138. Conditions: Nakaseomyces glabratus, CBS 138, 48 h.
Data set [7] deals with Candida albicans. Nature of the data set: Antifungal activity against Candida albicans ATCC 10231 after 48 hrs by broth dilution method. Conditions: ATCC 10231, 48 h. Format: functional.
Data set [8] deals with Candida parapsilosis. Nature of the data set: Ratio of MIC in presence of 10% FBS to MIC in absence of 10% FBS for Candida parapsilosis ATCC 22019. The data set is classed as functional. The essentials: (§3)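 MIC broth dilution run in parallel in RPMI 1640 with or without 10% fetal bovine serum against C. albicans ATCC 10231, C. parapsilosis ATCC 22019 and A. nidulans ATCC 38163.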

The test system of data set [9] is Aspergillus nidulans. The data set is described as follows: Antifungal activity against Aspergillus nidulans ATCC 38163 after 48 hrs in the presence of 10% FBS by broth dilution method. Conditions: ATCC 38163, 48 h. The data set is classed as functional.
For the next data set, the system named is HEK293. The data set is described as follows: Cytotoxicity against HEK293 cells up to 31 ug/ml after 24 hrs by resazurin-based fluorescence assay. Format: cell-based. Particulars: human, hek293, 24 h. The method in brief:
as §1
Background: The colour change of resazurin is a common sign of viable cells or microbes.

Another data set has as its system BEAS-2B. The data set is described as follows: Cytotoxicity against human BEAS2B cells up to 31 ug/ml after 24 hrs by resazurin-based fluorescence assay. The data set is classed as cell-based. The essentials: as §1
The subject of a further data set is Pichia kudriavzevii. Nature of the data set: Antifungal activity against Candida krusei ATCC 6258 after 48 hrs by broth dilution method. Format: functional. Conditions: Pichia kudriavzevii, ATCC 6258, 48 h. The method in brief: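 Yeasts tested per CLSI M27-A3 with minor changes. An overnight YPD culture (35 °C, 200 rpm) was adjusted to OD600 0.12 and diluted in MOPS-buffered RPMI 1640 (pH 7.0) to a final 1–2 × 10^3 CFU/mL. Compounds 0.015–31.3 µg/mL, DMSO <1.25%.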

Data set [10] relates to Candida albicans. The data set is described as follows: Antifungal activity against itraconazole and fluconazole susceptible Candida albicans ATCC MYA-2876 after 48 hrs by broth dilution method. The data set is classed as functional. Particulars: Candida albicans, ATCC MYA-2876, 48 h.
Data set [11] relates to Candida albicans. The data set is described as follows: Antifungal activity against Candida albicans ATCC 64124 after 48 hrs by broth dilution method. The data set is classed as functional. Particulars: Candida albicans, ATCC 64124, 48 h. The essentials: as §2
Data set [12] has as its system Candida albicans. Nature of the data set: Antifungal activity against itraconazole and fluconazole resistant Candida albicans ATCC 90819 after 48 hrs by broth dilution method. Format: functional. Particulars: Candida albicans, ATCC 90819, 48 h. The essentials: as §2
Data set [13] concerns Candida albicans. The data set is described as follows: Antifungal activity against itraconazole and fluconazole resistant Candida albicans ATCC MYA-1003 after 48 hrs by broth dilution method. Format: functional. Particulars: Candida albicans, ATCC MYA-1003, 48 h. The method in brief:
as §2

A short description of data set [14]: Aqueous solubility of the compound. Format: physicochemical. Particulars: buffer.
Data set [15] deals with Aspergillus nidulans. Nature of the data set: Antifungal activity against Aspergillus nidulans ATCC 38163 after 48 hrs by broth dilution method. The data set is classed as functional. Conditions: Aspergillus nidulans, ATCC 38163, 48 h. The method in brief:
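A. nidulans run per CLSI M38-A2. PDA spores were filtered through glass wool and counted by hemocytometer. Test range 0.03–31.3 µg/mL in MOPS-buffered RPMI 1640 (pH 7.0), final 5 × 10^5 CFU/mL.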

Data set [16] has as its system Aspergillus nidulans. Nature of the data set: Ratio of MIC in presence of 10% FBS to MIC in absence of 10% FBS for Aspergillus nidulans ATCC 38163. The data set is classed as functional. The method in brief: as §3
The test system of the next data set is Aspergillus terreus. Nature of the data set: Antifungal activity against Aspergillus terreus ATCC MYA-3633 after 48 hrs by broth dilution method. Format: functional. Particulars: Aspergillus terreus, ATCC MYA-3633, 48 h. The method in brief:
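Molds tested per CLSI M38-A2. Spores were harvested from sporulating PDA cultures by filtering through glass wool and counted on a hemocytometer. Serial dilutions (0.03–31.3 µg/mL) were made in RPMI 1640 buffered to pH 7.0 with 0.165 M MOPS, final inoculum 5 × 10^5 CFU/mL.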

Data set [17] deals with Candida albicans. The data set is described as follows: Ratio of MIC in presence of 10% FBS to MIC in absence of 10% FBS for Candida albicans ATCC 10231. The data set is classed as functional. The essentials:
as §3

The subject of data set [18] is Candida albicans. The data set is described as follows: Antifungal activity against Candida albicans ATCC 10231 after 48 hrs in the presence of 10% FBS by broth dilution method. The data set is classed as functional. Particulars: ATCC 10231, 48 h.
Data set [19] in a line: Solubility of the compound in DMSO. Format: physicochemical.
For data set [20], the system named is Candida albicans. Nature of the data set: Antifungal activity against Candida albicans ATCC 10231 at […] ug/mL incubated for 1 hr by propidium iodide staining-based fluorescence microscopic method. Format: functional.

≈ marks a conversion by molar mass, not a printed value. Calls of active or inactive are those of the source.

As to `CCCCCCCCCCCCCCN1CCNCC1`, the Activity result in the data set on A549, in the data set on HEK293 and with BEAS-2B was “Toxic” throughout. Also, the MIC with Candida parapsilosis [1] was determined as 7.8 µg/mL; in the data set on Candida parapsilosis [3], 3.5 µM (≈ 0.989 µg/mL); in the data set on Aspergillus flavus, 3.5 µM (≈ 0.989 µg/mL); in the data set on Candida albicans [4] it was 6.9 µM (≈ 1.95 µg/mL); in the data set on Candida albicans [6] it was 3.5 µM (≈ 0.989 µg/mL); in the data set on Nakaseomyces glabratus, 3.5 µM (≈ 0.989 µg/mL). The MIC in the data set with Candida albicans [7] was 3.5 µM (≈ 0.989 µg/mL); with Aspergillus nidulans [9], 7.8 µg/mL; against Pichia kudriavzevii, 3.5 µM (≈ 0.989 µg/mL); against Candida albicans [10], 3.5 µM (≈ 0.989 µg/mL); in the data set on Candida albicans [11], 3.5 µM (≈ 0.989 µg/mL); in the data set on Candida albicans [12], 6.9 µM (≈ 1.95 µg/mL). In addition, the MIC in the data set on Candida albicans [13] is 6.9 µM (≈ 1.95 µg/mL); with Aspergillus nidulans [15], 3.5 µM (≈ 0.989 µg/mL); in the data set on Aspergillus terreus, 3.5 µM (≈ 0.989 µg/mL); in the data set with Candida albicans [18] it was 7.8 µg/mL. Also, the Ratio was 16 - 64 with Candida albicans [2], 2 - 8 in the data set on Candida parapsilosis [8], 2 - 8 with Aspergillus nidulans [16] and 2 - 8 in the data set with Candida albicans [17]. The same molecule came in with an MIC50 with Candida albicans [5] of 15.6 µg/mL (≈ 55.2 µM). The MIC80 against Candida albicans [5] stood at 62.5 µg/mL (≈ 221 µM). The solubility entry in data set [14] and in data set [19] was “Soluble” each time.
`CCCCCCCCCCCCCCOC[C@H]1O[C@H](O[C@@H]2[C@@H](O)[C@H](O[C@H]3O[C@H](CN)[C@@H](O)[C@H](O)[C@H]3N)[C@@H](N)C[C@H]2N)[C@H](O)[C@@H](N)[C@@H]1O`: the outcome in the data set on Candida albicans [20] was Active.

Broadly, the MIC is the smallest concentration in the dilution series that meets the test's criterion for growth inhibition.
